B1: Osa-1-4 twister ribozyme (parent)
chain: CCGCCUAACACUGCCAAUGCCGGUCCCAAGCCCGGAUAAAAGUGGAGGGGGCGG

Data on 48 variants can be found in the RNAGym collection of RNA variant scans (doi:10.1002/anie.201605470).

The data set covers variants of B1. Briefly: self-cleavage, relative activity (ratio to wild type); higher = more cleavage; co-transcriptional. The essentials: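 In vitro transcription at 37 °C for 2 h allowed the twister ribozyme to cleave itself as it was made. Its 54-nucleotide Oryza sativa template had been synthesised with 97 % wild-type base and 1 % of each other base at the 48 positions downstream of the cleavage site. A template-switching oligonucleotide was used for reverse transcription, followed by PCR amplification and deep sequencing. Whether reads carried upstream sequence set the cleavage status, and relative activity is the fraction cleaved normalised to wild type.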
CCGCCUAACACUGCCUAUGCCCGUCCCAAGCCCGGAUAAAAGUGGAGGGGGCGG: the self-cleavage came out at 0.11. CCGCCUAACACUGCCUAUGCCUGUCCCAAGCCCGGAUAAAAGUGGAGGGGGCGG: the self-cleavage came to 0.84.

For the variant CCGCCUAACACUGCCUAUGCCAGUCCCAAGCCCGGAUAAAAGUGGAGGGGGCGG, the self-cleavage was found to be 0.99. Take CCGCCUAACACUGCCUAUGCCGGUCCCAAGCCCGGCUAAAAGUGGAGGGGGCGG: the self-cleavage amounted to 0.6.

Take CCGCCUAACACUGCCUAUGCCGGUCCCAAGCCCGGGUAAAAGUGGAGGGGGCGG: the self-cleavage came out at 0.97. Take CCGCCUAACACUGCCUAUGCCGGUCCCAAGCCCGGUUAAAAGUGGAGGGGGCGG: the self-cleavage came out at 1.01.

As to CCGCCUAACACUGCCUAUGCCGGUCCCAAGCCAGGAUAAAAGUGGAGGGGGCGG, the self-cleavage came to 0.11.

With CCGCCUAACACUGCCUAUGCCGGUCCCAAGCCUGGAUAAAAGUGGAGGGGGCGG, the self-cleavage was found to be 0.71. Then CCGCCUAACACUGCCUAUGCCGGUCCCAAGCCGGGAUAAAAGUGGAGGGGGCGG, with 0.04; and CCGCCUAACACUGCCUAUGCCGGUCCCAAGCCCGGAUAAUAGUGGAGGGGGCGG, with 0.55; and CCGCCUAACACUGCCUAUGCCGGUCCCAAGCCCGGAUAAGAGUGGAGGGGGCGG, with 0.38. As to CCGCCUAACACUGCCUAUGCCGGUCCCAAGCCCGGAUAACAGUGGAGGGGGCGG, the self-cleavage was determined as 0.07. Consider CCGCCUAACACUGCCUAUGCCGGUCCCAAGACCGGAUAAAAGUGGAGGGGGCGG, for which the self-cleavage came out at 0.03.

As to CCGCCUAACACUGCCUAUGCCGGUCCCAAGGCCGGAUAAAAGUGGAGGGGGCGG, the self-cleavage amounted to 0.07.

With CCGCCUAACACUGCCUAUGCCGGUCCCAAGUCCGGAUAAAAGUGGAGGGGGCGG, the self-cleavage was 0.74. For the variant CCGCCUAACACUGCCUAUACCGGUCCCAAGCCCGGAUAAAAGUGGAGGGGGCGG, the self-cleavage came out at 0.89. Regarding CCGCCUAACACUGCCUAUCCCGGUCCCAAGCCCGGAUAAAAGUGGAGGGGGCGG, the self-cleavage was determined as 0.09. Then CCGCCUAACACUGCCUAUUCCGGUCCCAAGCCCGGAUAAAAGUGGAGGGGGCGG, with 0.26; and CCGCCUAACACUGCCUAUGCCGGUCCCAAGCCCGCAUAAAAGUGGAGGGGGCGG, with 0.17; and CCGCCUAACACUGCCUAUGCCGGUCCCAAGCCCGUAUAAAAGUGGAGGGGGCGG, with 0.82. Then CCGCCUAACACUGCCUAUGCCGGUCCCAAGCCCGAAUAAAAGUGGAGGGGGCGG, with 0.76; and CCGCCUUACACUGCCUAUGCCGGUCCCAAGCCCGGAUAAAAGUGGAGGGGGCGG, with 0.06; and CCGCCUAACACUGCCUAUGCCGGUCCCAAGCCCGGAUAAAAGUGGAGGGGGAGG, with 0.97. Next, CCGCCUAACACUGCCUAUGCCGGUCCCAAGCCCGGAUAAAAGUGGAGGGGGGGG: 0.92.

Regarding CCGCCUAACACUGCCUAUGCCGGUCCCAAGCCCGGAUAAAAGUGGAGGGGGUGG, the self-cleavage is 0.92. On to CCGCCUAACACUGCCUAUGACGGUCCCAAGCCCGGAUAAAAGUGGAGGGGGCGG, for which the self-cleavage is 0.69. On to CCGCCUAACACUGCCUAUGUCGGUCCCAAGCCCGGAUAAAAGUGGAGGGGGCGG, for which the self-cleavage came to 0.89. As to CCGCCUAACACUGCCUAUGGCGGUCCCAAGCCCGGAUAAAAGUGGAGGGGGCGG, the self-cleavage amounted to 0.15. In the case of CCGCCUAACACUGCCUAUGCCGGUCCCACGCCCGGAUAAAAGUGGAGGGGGCGG, the self-cleavage is 0.04. On to CCGCCUAACACUGCCUAUGCCGGUCCCAUGCCCGGAUAAAAGUGGAGGGGGCGG, for which the self-cleavage was 0.11. In the case of CCGCCUAACACUGCCUAUGCCGGUCCCAGGCCCGGAUAAAAGUGGAGGGGGCGG, the self-cleavage came to 0.18.

With CCGCCUAACACUGCCUAUGCCGGUCCCAAGCCCCGAUAAAAGUGGAGGGGGCGG, the self-cleavage is 0.51. Take CCGCCUAACACUGCCUAUGCCGGUCCCAAGCCCAGAUAAAAGUGGAGGGGGCGG: the self-cleavage amounted to 0.73.

For the variant CCGCCUAACACUGCCUAUGCCGGUCCCAAGCCCUGAUAAAAGUGGAGGGGGCGG, the self-cleavage was determined as 0.67.

For CCGCCUAACAUUGCCUAUGCCGGUCCCAAGCCCGGAUAAAAGUGGAGGGGGCGG, the self-cleavage was found to be 0.8. On to CCGCCUAACAGUGCCUAUGCCGGUCCCAAGCCCGGAUAAAAGUGGAGGGGGCGG, for which the self-cleavage was 0.55. Consider CCGCCUAACAAUGCCUAUGCCGGUCCCAAGCCCGGAUAAAAGUGGAGGGGGCGG, for which the self-cleavage turned out to be 0.64.

On to CCGCCUAACACUGCCUAUGCCGGUCCCAAGCACGGAUAAAAGUGGAGGGGGCGG, for which the self-cleavage turned out to be 0.08.

Consider CCGCCUAACACUGCCUAUGCCGGUCCCAAGCUCGGAUAAAAGUGGAGGGGGCGG, for which the self-cleavage came to 0.13. CCGCCUAACACUGCCUAUGCCGGUCCCAAGCGCGGAUAAAAGUGGAGGGGGCGG: the self-cleavage was found to be 0.11. As for CCGCCUAACACUGACUAUGCCGGUCCCAAGCCCGGAUAAAAGUGGAGGGGGCGG, the self-cleavage stood at 0.05. For the variant CCGCCUAACACUGGCUAUGCCGGUCCCAAGCCCGGAUAAAAGUGGAGGGGGCGG, the self-cleavage turned out to be 0.11. As to CCGCCUAACACUGUCUAUGCCGGUCCCAAGCCCGGAUAAAAGUGGAGGGGGCGG, the self-cleavage worked out at 0.3. As to CCGCCUAACACUGCCUCUGCCGGUCCCAAGCCCGGAUAAAAGUGGAGGGGGCGG, the self-cleavage was 0.94. For the variant CCGCCUAACACUGCCUGUGCCGGUCCCAAGCCCGGAUAAAAGUGGAGGGGGCGG, the self-cleavage turned out to be 0.96. In the case of CCGCCUAACACUGCCUUUGCCGGUCCCAAGCCCGGAUAAAAGUGGAGGGGGCGG, the self-cleavage was 1.01. For the variant CCGCCUAGCACUGCCUAUGCCGGUCCCAAGCCCGGAUAAAAGUGGAGGGGGCGG, the self-cleavage is 0.62.

Consider CCGCCUACCACUGCCUAUGCCGGUCCCAAGCCCGGAUAAAAGUGGAGGGGGCGG, for which the self-cleavage was determined as 0.06.
